Assay results as given in ChEMBL document CHEMBL3526046, “The role of aldehyde oxidase and xanthine oxidase in the biotransformation of a novel negative allosteric modulator of metabotropic glutamate receptor subtype 5” (Drug Metab Dispos, 2012).

What was measured:
Hepatocyte [1] = experiment: Drug level in Sprague-Dawley rat cryopreserved hepatocytes treated with 25 uM VU0409106 by LC-UV-MS analysis; type: ADME, cell-based
[2] = Drug level in human hepatic S9 fraction treated with 25 uM VU0409106 by LC-UV-MS analysis; type: ADME, tissue-based, Liver
Method in brief: (§1)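 Hepatic S9 (5 mg/ml) in 0.1 M potassium phosphate pH 7.4 with 3 mM MgCl2 and 25 µM substrate, 37°C, 1 h under ambient oxygen; NADPH (2 mM) added in select runs. Reactions started by adding substrate. Protein precipitated with 2 volumes MeCN and the supernatant dried under nitrogen, reconstituted in 85:15 10 mM ammonium formate (pH 4.1)-MeCN, then analysed by LC-MS.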

[3] = Drug level in Sprague-Dawley rat hepatic S9 fraction treated with 25 uM VU0409106 by LC-UV-MS analysis; type: ADME, tissue-based, Liver; method in brief: as §1
Plasma [4] = experiment: Retention time in Sprague-Dawley rat plasma treated with 56.6 mg/kg, ip VU0409106 single dose; type: ADME, organism-based; design: dose 56.6 mg/kg, route intraperitoneal; conditions: in vivo
Method in brief: (§2)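 Male Sprague-Dawley rats given a single intraperitoneal dose of 56.6 mg/kg. Plasma extracted with 2 volumes acetonitrile and centrifuged; metabolites profiled by LC-MS/MS.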

[5] = Drug level in Sprague-Dawley rat hepatic S9 fraction treated with 3-fluoro-N-(4-methylthiazol-2-yl)-5-(6-oxo-1,6-dihydropyrimidin-5-yloxy)benzamide by LC-MS/MS analysis in presence of 100 uM allopurinol xanthine oxidase inhibitor; type: ADME, tissue-based, Liver
Plasma [6] = experiment: Drug level in Sprague-Dawley rat plasma treated with 56.6 mg/kg, ip VU0409106 single dose by LC-MS/MS analysis; type: ADME, organism-based; design: dose 56.6 mg/kg, route intraperitoneal; conditions: in vivo; method in brief: as §2
[7] = Drug level in Sprague-Dawley rat hepatic S9 fraction treated with 25 uM VU0409106 by LC-MS/MS analysis in presence of 100 uM allopurinol xanthine oxidase inhibitor; type: ADME, tissue-based, Liver; method in brief: as §1
[8] = Drug level in cynomolgus monkey hepatic S9 fraction treated with 25 uM VU0409106 by LC-UV-MS analysis; type: ADME, tissue-based, Macaca fascicularis, Liver; method in brief: as §1
Hepatocyte [9] = experiment: Drug level in human cryopreserved hepatocytes treated with 25 uM VU0409106 by LC-MS/MS analysis in presence of 1-ABT pan-450 inactivator; type: ADME, cell-based
Method in brief: (§3)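 Pooled cryopreserved hepatocytes (2 × 10^6 cells/ml) in Krebs-Henseleit buffer, 25 µM substrate, 37°C for 4 h. Rat donors were 14 males, cynomolgus 4 males, human 20 mixed gender. Cells precipitated with 2 volumes MeCN, centrifuged at 4°C; supernatant dried under nitrogen, reconstituted in 15% aqueous MeCN for LC-MS.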

[10] = Drug level in cynomolgus monkey cryopreserved hepatocytes treated with 25 uM VU0409106 by LC-MS/MS analysis; type: ADME, cell-based, Macaca fascicularis, Hepatocyte; method in brief: as §3
Hepatocyte [11] = experiment: Drug level in human cryopreserved hepatocytes treated with 25 uM VU0409106 by LC-MS/MS analysis; type: ADME, cell-based; method in brief: as §3
Hepatocyte [12] = experiment: Drug level in Sprague-Dawley rat cryopreserved hepatocytes treated with 25 uM VU0409106 by LC-MS/MS analysis in presence of 1-ABT pan-450 inactivator; type: ADME, cell-based

Cc1csc(NC(=O)c2cc(F)cc(Oc3c[nH]c(=O)[nH]c3=O)c2)n1
Drug metabolism (Hepatocyte [1]): metabolite_detected | Drug metabolism [2]: metabolite_detected | Drug metabolism [3]: metabolite_detected | Retention_time (Plasma [4]): 12.3 min | Drug metabolism [5]: metabolite_not_detected | Drug metabolism (Plasma [6]): metabolite_detected | Drug metabolism [7]: metabolite_not_detected | Drug metabolism [8]: metabolite_detected

Cc1csc(NC(=O)c2cc(O)cc(Oc3c[nH]c(=O)[nH]c3=O)c2)n1
Drug metabolism (Hepatocyte [1]): metabolite_detected | Drug metabolism [2]: metabolite_detected | Retention_time (Plasma [4]): 13.4 min | Drug metabolism (Hepatocyte [9]): metabolite_not_detected | Drug metabolism [10]: metabolite_detected | Drug metabolism (Hepatocyte [11]): metabolite_detected | Drug metabolism (Plasma [6]): metabolite_detected | Drug metabolism (Hepatocyte [12]): metabolite_not_detected | Drug metabolism [8]: metabolite_detected
